Results published in ChEMBL document CHEMBL4184191, “Immunoproteasome inhibition and bioactivity of thiasyrbactins” (2018).
Active and inactive are the calls of the source. The rule behind the calls is not given here.

Legend:
[1] = molecular target: T1, Proteasome component C5 (Homo sapiens) (UniProt P20618); experiment: Inhibition of 20s constitutive proteasome caspase-like activity in human erythrocytes using […] as substrate pretreated for 2 hrs followed by substrate addition measured after 10 mins by luminescence assay; type: cell-based
T1 sequence (whole entry): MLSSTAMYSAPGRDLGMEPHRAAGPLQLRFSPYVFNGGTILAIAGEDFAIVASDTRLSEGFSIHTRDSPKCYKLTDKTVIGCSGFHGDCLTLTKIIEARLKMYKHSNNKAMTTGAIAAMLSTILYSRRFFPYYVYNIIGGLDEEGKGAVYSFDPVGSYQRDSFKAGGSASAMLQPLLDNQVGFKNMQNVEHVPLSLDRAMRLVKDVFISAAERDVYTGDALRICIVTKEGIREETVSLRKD
Outline: (§1)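 Purified human 20S proteasome was used: constitutive enzyme from erythrocytes, immunoproteasome from PBMCs, each at 2.2 ng/µl. It was preincubated with inhibitor (0 to 10 µM) in 10 mM HEPES pH 7.3 for 2 h at 37 °C. An equal volume of luminogenic substrate was then added ([…], […], Suc-LLVY-Glo for β5), and luminescence was read 10 min later. Runs were in triplicate, and Ki-50 values were fitted and averaged.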

[2] = molecular target: T1, Proteasome component C5 (Homo sapiens); experiment: Inhibition of immunoproteasome caspase-like activity in human […] using […] as substrate pretreated for 2 hrs followed by substrate addition measured after 10 mins by luminescence assay; type: cell-based; outline: as §1
[3] = molecular target: T2, Proteasome Macropain subunit MB1 (Homo sapiens) (UniProt P28074); experiment: Inhibition of immunoproteasome chymotrypsin-like activity in human […] using Suc-LLVY-Glo as substrate pretreated for 2 hrs followed by substrate addition measured after 10 mins by luminescence assay; type: cell-based; outline: as §1
T2 sequence (whole entry): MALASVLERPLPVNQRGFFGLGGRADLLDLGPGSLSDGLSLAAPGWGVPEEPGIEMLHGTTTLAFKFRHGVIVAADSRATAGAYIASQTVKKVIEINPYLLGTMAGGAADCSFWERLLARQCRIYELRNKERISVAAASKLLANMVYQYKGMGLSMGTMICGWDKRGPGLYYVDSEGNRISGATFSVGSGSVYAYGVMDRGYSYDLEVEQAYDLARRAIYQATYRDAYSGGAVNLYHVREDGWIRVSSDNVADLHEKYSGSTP

[4] = Cytotoxicity against human MYCN2 cells assessed as reduction in cell viability at 0.01 to 1 uM after 24 hrs […]; type: functional
[5] = molecular target: Proteasome Macropain subunit (Homo sapiens) (UniProt P49721); experiment: Inhibition of 20s constitutive proteasome trypsin-like activity in human erythrocytes using […] as substrate pretreated for 2 hrs followed by substrate addition measured after 10 mins by luminescence assay; type: cell-based; outline: as §1
SK-N-SH [6] = experiment: Cytotoxicity against human SK-N-SH cells assessed as reduction in cell viability at 0.01 to 1 uM after 24 hrs […]; type: functional
[7] = molecular target: Proteasome Macropain subunit (Homo sapiens) (UniProt P49721); experiment: Inhibition of immunoproteasome trypsin-like activity in human […] using […] as substrate pretreated for 2 hrs followed by substrate addition measured after 10 mins by luminescence assay; type: cell-based; outline: as §1
SK-N-SH [8] = experiment: Cytotoxicity against human SK-N-SH cells assessed as reduction in cell viability at 0.1 to 1 uM after 24 hrs […]; type: functional, cell-based
Homo sapiens [9] = species on record: Homo sapiens; experiment: Cytotoxicity against human MYCN2 cells assessed as reduction in cell viability at 0.1 to 1 uM after 24 hrs by […] assay; type: functional, cell-based
Outline: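 Human neuroblastoma cells were plated overnight in RPMI with 10% heat-inactivated FBS, penicillin (100 U/ml) and streptomycin (100 µg/ml), at 37 C and 5% CO₂. They were exposed to inhibitor at 0.01, 0.1 and 1 µM for 24 h. Viability was read with MTS reagent as absorbance at 490 nm. Two independent experiments were run, each in triplicate wells (n=6), and results are expressed relative to untreated control cells.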

SK-N-SH [10] = experiment: Cytotoxicity against human SK-N-SH cells assessed as reduction in cell viability after 24 hrs […]; type: functional, cell-based
Homo sapiens [11] = species on record: Homo sapiens; experiment: Cytotoxicity against human SK-N-BE(2)C cells assessed as reduction in cell viability after 24 hrs […]; type: functional, cell-based
[12] = molecular target: T2, Proteasome Macropain subunit MB1 (Homo sapiens); experiment: Inhibition of 20s constitutive proteasome chymotrypsin-like activity in human erythrocytes using Suc-LLVY-Glo as substrate pretreated for 2 hrs followed by substrate addition measured after 10 mins by luminescence assay; type: cell-based; outline: as §1
Homo sapiens [13] = species on record: Homo sapiens; experiment: Cytotoxicity against human MYCN2 cells assessed as reduction in cell viability after 24 hrs […]; type: functional, cell-based
[14] = molecular target: T2, Proteasome Macropain subunit MB1 (Homo sapiens); experiment: Stimulation of immunoproteasome chymotrypsin-like activity in human […] at 1 uM using Suc-LLVY-Glo as substrate pretreated for 2 hrs followed by substrate addition measured after 10 mins by luminescence assay; type: cell-based

Proteasome Macropain subunit (Homo sapiens), sequence (P49721 whole entry): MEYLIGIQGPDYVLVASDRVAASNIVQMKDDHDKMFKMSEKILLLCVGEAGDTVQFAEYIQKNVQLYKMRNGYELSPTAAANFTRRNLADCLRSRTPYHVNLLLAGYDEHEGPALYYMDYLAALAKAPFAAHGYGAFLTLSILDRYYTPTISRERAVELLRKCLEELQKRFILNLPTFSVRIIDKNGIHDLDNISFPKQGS

SMILES	Ki50 [1]	Ki50 [2]	Ki50 [3]	Ki50 [5]	Ki50 [7]	inhibition [1]	inhibition [2]	inhibition [3]	inhibition [5]	inhibition [7]	inhibition [12]	Activity [14]	Activity [4]	Activity (SK-N-SH [6])	Activity (SK-N-SH [8])	Activity (Homo sapiens [9])	Activity (SK-N-SH [10])	Activity (Homo sapiens [11])	Activity (Homo sapiens [13])
CC(C)C[C@H](NC(=O)[C@H](Cc1ccccc1)NC(=O)c1cnccn1)B(O)O	0.02 µM	0.03 µM	0.01 µM												Active	Active			
C[C@H]1/C=C/C(=O)NCCSC[C@H](NC(=O)c2cnccn2)C(=O)N1						inactive	inactive	inactive	inactive	inactive	inactive						inactive	inactive	inactive
CC(C)[C@H](NC(=O)c1cnccn1)C(=O)N[C@H]1CSCCNC(=O)/C=C/[C@H](C)NC1=O	> 10 µM	> 10 µM	> 10 µM	0.92 µM	0.75 µM							Active							
CCCCCCCCCCCCNC(=O)N[C@H](C(=O)N[C@H]1C[S+]([O-])CCNC(=O)/C=C/[C@H](C)NC1=O)C(C)C (some centres undefined)						inactive	inactive	inactive	inactive	inactive	inactive						inactive	inactive	inactive
C[C@H]1/C=C/C(=O)NCC[S+]([O-])C[C@H](NC(=O)c2cnccn2)C(=O)N1 (some centres undefined)						inactive	inactive	inactive	inactive	inactive	inactive						inactive	inactive	inactive

More lines, main results first:

Ki50 [1]	Ki50 [2]	Ki50 [3]	Ki50 [5]	Ki50 [7]	inhibition [1]	inhibition [2]	inhibition [3]	inhibition [5]	inhibition [7]	inhibition [12]	Activity [14]	SMILES	Activity [4]	Activity (SK-N-SH [6])	Activity (SK-N-SH [8])	Activity (Homo sapiens [9])	Activity (SK-N-SH [10])	Activity (Homo sapiens [11])	Activity (Homo sapiens [13])
> 10 µM	> 10 µM	> 10 µM	1.76 µM	1.39 µM								CCCCCCCCCCCCNC(=O)N[C@H](C(=O)N[C@H]1CSCCNC(=O)/C=C/[C@H](C)NC1=O)C(C)C	30 - 50%	30 - 50%					
2.07 µM	1.32 µM	0.11 µM										COc1ccc(C[C@H](NC(=O)[C@H](C)NC(=O)CN2CCOCC2)C(=O)N[C@@H](Cc2ccccc2)C(=O)[C@]2(C)CO2)cc1							
> 10 µM	> 10 µM	> 10 µM	1.07 µM	0.74 µM							Active	CC(C)Cc1ccc([C@H](C)C(=O)N[C@H](C(=O)N[C@H]2CSCCNC(=O)/C=C/[C@H](C)NC2=O)C(C)C)cc1							
